Activity calls are given as the source filed them. The calls are words filed in the database; no cut-off is given here.
Experiments:
Quadruplex DNA [1] = assay: Displacement of Thiazole orange from c-Kit2 G4 quadruplex DNA incubated for 3 mins by spectrofluorimetry relative to control; format: nucleic-acid assay
Outline: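 Pre-folded DNA (0.25 μM) in K phosphate/KCl buffer was mixed with thiazole orange: 0.50 μM for G4s, 0.75 μM for duplex. Ligand was added stepwise from 0.5 to 10 equiv, with 3 min equilibration at 20 °C after each addition. Excitation 495 nm; emission read at 543 nm. Displacement % = 100 − (F/F0 × 100). DC50 is the concentration giving 50% displacement.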

Quadruplex DNA [2] = assay: Stabilization of parallel Tel23 G4 quadruplex DNA assessed as change in melting temperature at 10 mol.equiv by circular dichroism melting assay; format: nucleic-acid assay
Outline: (§1)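 CD melting from 20 to 100 °C at 1 °C/min, monitored at 264 nm (c-Kit1, c-Kit2, c-Myc, Tel23-p), 287 nm (Tel23-h) or 280 nm (hairpin). Ligand was at 10 mol equiv with folded DNA (15 μM G4, 30 μM hairpin). ΔTm is Tm with ligand minus Tm without, from curve fits, averaged over triplicates.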

Quadruplex DNA [3] = assay: Effect on c-Kit1 G4 quadruplex DNA architecture at 10 mol.equiv by circular dichroism spectral analysis; format: nucleic-acid assay
Outline: (§2)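 CD spectra of 15 μM G4s or 30 μM hairpin in 20 mM K phosphate pH 7.0 with 5 mM KCl, after annealing. Recorded at 20 °C over 230–360 nm, three scans averaged, buffer baseline subtracted. Ligand was added at 10 mol equiv to the folded DNA from a 10 mM DMSO stock.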

U2OS [4] = assay: Induction of DNA:RNA hybrid formation in human U2OS cells assessed as increase in R loop formation at 10 uM incubated for 30 mins by S9.6 immunofluorescence microscopy; format: functional, cell-based
Outline: (§3)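 U2OS cells were treated at 10 μM for 5–60 min, 24 h after seeding, then fixed in cold methanol and permeabilized with acetone. Stained with S9.6 antibody and anti-nucleolin. The nucleolar signal was subtracted from total nuclear S9.6 fluorescence, and values were normalized to the untreated mean; two biological replicates.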

U2OS [5] = assay: Induction of DNA:RNA hybrid formation in human U2OS cells assessed as increase in R loop formation at 10 uM incubated for 60 mins by S9.6 immunofluorescence microscopy; format: functional, cell-based; outline: as §3
Quadruplex DNA [6] = assay: Effect on c-Kit2 G4 quadruplex DNA architecture at 10 mol.equiv by circular dichroism spectral analysis; format: nucleic-acid assay; outline: as §2
Quadruplex DNA [7] = assay: Stabilization of c-Kit1 G4 quadruplex DNA assessed as change in melting temperature at 10 mol.equiv by circular dichroism melting assay; format: nucleic-acid assay; outline: as §1
U2OS [8] = assay: Induction of genome instability in human U2OS cells assessed as fold increase in micronuclei formation per 100 cells at 10 uM incubated for 24 hrs by immunofluorescence microscopy relative to control; format: functional
Outline: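 U2OS cells were treated for 24 h, fixed in 4% paraformaldehyde, permeabilized with 0.5% Triton X-100, and stained with DAPI. Micronuclei were counted per 100 cells.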

U2OS [9] = assay: Induction of DNA damage in human U2OS cells assessed as increase in phosphorylated 53BPI foci colocalization with gammaH2AX foci at 10 uM incubated for 4 hrs by immunofluorescence microscopy; format: functional, cell-based
Outline: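 U2OS cells were treated with 10 μM for 4 h, pre-extracted 3 min with CSK buffer containing 0.5% Triton X-100, and fixed in 2% paraformaldehyde. Co-stained 1 h for 53BP1 and γH2AX, with DAPI counterstain. Foci were counted per nucleus and normalized to the untreated mean, across three biological replicates.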

- inhibition (Quadruplex DNA [1]): 100%
- Activity (Quadruplex DNA [2]): Active
- Activity (Quadruplex DNA [3]): inactive
- Activity (Quadruplex DNA [6]): inactive
- Activity (Quadruplex DNA [7]): Active
Compound: CC(C)(C)c1cc(/C=N/NC(=N)N)c(O)c(/C=C2/C(=O)Nc3c2ccc2ccccc32)c1.Cl
- Activity (U2OS [4]): Active
- Activity (U2OS [5]): Active
- fold change (FC) (U2OS [8]): 3
- Activity (U2OS [9]): Active
